For eleven molecules, EC50 and Kd results are on record in ChEMBL document CHEMBL1129368 (J Med Chem, 1996).

Bridge positions count the residues as written; N and C are the ends. Square brackets hold non-standard residues; d marks the D form. Peptide text beside a SMILES is read from it. Pen = CC(C)(S)[C@H](N)C(=O)O; Sar = CNCC(=O)O

Sequence of Type-1 angiotensin II receptor (Bos taurus) (P25104 whole entry, looked up): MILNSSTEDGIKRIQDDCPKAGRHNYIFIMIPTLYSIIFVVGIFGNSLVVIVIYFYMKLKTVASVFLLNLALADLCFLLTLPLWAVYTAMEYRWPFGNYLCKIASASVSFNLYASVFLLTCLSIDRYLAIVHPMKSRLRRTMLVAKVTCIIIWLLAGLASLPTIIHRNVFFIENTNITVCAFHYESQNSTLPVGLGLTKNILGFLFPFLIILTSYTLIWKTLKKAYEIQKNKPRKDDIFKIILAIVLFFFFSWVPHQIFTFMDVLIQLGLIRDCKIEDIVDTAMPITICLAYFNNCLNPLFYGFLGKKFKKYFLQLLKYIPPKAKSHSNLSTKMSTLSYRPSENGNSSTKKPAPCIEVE

For the first assay, the species on record is Oryctolagus cuniculus. As to the kind of experiment: Activity of compound in contraction assays performed using isolated rabbit aorta. The class given is functional. The method, boiled down: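 Rings (5 mm) cut from excised aorta, cleaned of adipose tissue, hung in 5 mL organ baths of continuously oxygenated Krebs solution at 37 °C, changed every 15 min. Initial tension 2 g, readjusted until stable (about 90 min equilibration) before testing.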
As usually defined, the EC50 is the concentration giving half of the maximal effect. Read a low EC50 as an effect from little substance. The molecule `CNCC(=O)N[C@@H](CCCN=C(N)N)C(=O)N[C@H](C(=O)N[C@@H](Cc1ccc(O)cc1)C(=O)N[C@H](C(=O)N[C@@H](Cc1c[nH]cn1)C(=O)N1CCC[C@H]1C(=O)N[C@@H](Cc1ccccc1)C(=O)O)C(C)C)C(C)C` (H-[Sar]RVYVHPF-OH) registered an EC50 of 0.35 nM. Same read-out and setting: then `CNCC(=O)N[C@@H](CCCN=C(N)N)C(=O)N[C@H](C(=O)N[C@H](Cc1ccc(O)cc1)C(=O)N1CCC[C@H]1C(=O)N[C@@H](Cc1c[nH]cn1)C(=O)N1CCC[C@H]1C(=O)N[C@@H](Cc1ccccc1)C(=O)O)C(C)C`, with 94 nM; and `CC[C@H](C)[C@H](NC(=O)[C@H](Cc1ccc(O)cc1)NC(=O)[C@@H](NC(=O)[C@H](CCCNC(=N)N)NC(=O)[C@@H](N)CC(=O)O)C(C)C)C(=O)N[C@@H](Cc1cnc[nH]1)C(=O)N1CCC[C@H]1C(=O)N[C@@H](Cc1ccccc1)C(=O)O` [ANGIOTENSIN II], with 4.6 nM; and `CNCC(=O)N[C@@H](CCCNC(=N)N)C(=O)N[C@H](C(=O)N[C@@H](Cc1ccc(O)cc1)C(=O)N[C@@H]1CCSS[C@@H]2C[C@H](C(=O)N[C@@H](Cc3ccccc3)C(=O)O)N(C2)C(=O)[C@@H](Cc2cnc[nH]2)NC1=O)C(C)C`, with 1770 nM.

A further assay concerns the target Type-1 angiotensin II receptor (Bos taurus) (UniProt P25104). In words: Binding affinity was determined against Angiotensin II receptor, type 1.
The term Kd denotes the free concentration of one partner at which half of the binding sites on the other are occupied at equilibrium, for simple one-to-one binding. A high value points to weaker binding. With `CNCC(=O)N[C@@H](CCCNC(=N)N)C(=O)N[C@H](C(=O)N[C@@H](Cc1ccc(O)cc1)C(=O)N[C@@H]1CSS[C@@H]2C[C@H](C(=O)N[C@@H](Cc3ccccc3)C(=O)O)N(C2)C(=O)[C@@H](Cc2cnc[nH]2)NC1=O)C(C)C`, the Kd worked out at 2300 nM.

In the case of `CNCC(=O)N[C@@H](CCCNC(=N)N)C(=O)N[C@H](C(=O)N[C@@H](Cc1ccc(O)cc1)C(=O)N[C@@H]1CC(=O)N[C@@H]2C[C@H](C(=O)N[C@@H](Cc3ccccc3)C(=O)O)N(C2)C(=O)[C@@H](Cc2cnc[nH]2)NC1=O)C(C)C`, the Kd is more than 10000 nM. For the molecule `CNCC(=O)N[C@@H](CCCNC(=N)N)C(=O)N[C@H](C(=O)N[C@@H](Cc1ccc(O)cc1)C(=O)N[C@@H]1CCSS[C@@H]2C[C@H](C(=O)N[C@@H](Cc3ccccc3)C(=O)O)N(C2)C(=O)[C@@H](Cc2cnc[nH]2)NC1=O)C(C)C`, binding was put at a Kd of 20 nM. Still for that read-out and setting: then `CNCC(=O)N[C@@H](CCCNC(=N)N)C(=O)N[C@H](C(=O)N[C@@H](Cc1ccc(O)cc1)C(=O)N[C@H]1CSS[C@@H]2C[C@@H](C(=O)N[C@@H](Cc3ccccc3)C(=O)O)N(C2)C(=O)[C@H](Cc2cnc[nH]2)NC1=O)C(C)C`, with more than 10000 nM; and `CNCC(=O)N[C@@H](CCCN=C(N)N)C(=O)N[C@H](C(=O)N[C@H](Cc1ccc(O)cc1)C(=O)N[C@@H]1CCC(=O)N[C@@H]2C[C@H](C(=O)N[C@H](Cc3ccccc3)C(=O)O)N(C2)C(=O)[C@@H](Cc2c[nH]cn2)NC1=O)C(C)C`, with more than 10000 nM.

For the molecule `CNCC(=O)N[C@@H](CCCNC(=N)N)C(=O)N[C@H](C(=O)N[C@H](Cc1ccc(O)cc1)C(=O)N1CCC[C@H]1C(=O)N[C@@H](Cc1cnc[nH]1)C(=O)N1CCC[C@H]1C(=O)N[C@@H](Cc1ccccc1)C(=O)O)C(C)C`, the Kd was found to be 58 nM. That is a double-digit nanomolar value. The same measure, in the same setting: next, `CNCC(=O)N[C@@H](CCCNC(=N)N)C(=O)N[C@H](C(=O)N[C@@H](Cc1ccc(O)cc1)C(=O)N[C@H]1CCSS[C@@H]2C[C@@H](C(=O)N[C@@H](Cc3ccccc3)C(=O)O)N(C2)C(=O)[C@H](Cc2cnc[nH]2)NC1=O)C(C)C`: 750 nM; `CNCC(=O)N[C@@H](CCCNC(=N)N)C(=O)N[C@H](C(=O)N[C@@H](Cc1ccc(O)cc1)C(=O)N[C@H]1CSSC(C)(C)[C@@H](C(=O)N[C@@H](Cc2ccccc2)C(=O)O)NC(=O)[C@H](Cc2cnc[nH]2)NC1=O)C(C)C` (H-[Sar]RVYCH[Pen]F-OH; disulfide 5-7): more than 10000 nM.
